Source: PubChem BioAssay (Broad Institute)
Ecoli rRNA inh: reduced GFP signal of wild-type E. coli, primary screen, bacterial rRNA inhibitor project, GFP/RFP fluorescence, OD600, single point; AID 720706, 2013; GFP signal change (wild-type ribosome), % (no concentration beside the values); 350,000 compounds, 1.6% hits; E. coli WT GFP vs humanized-ribosome RFP mutants, 24 h; stronger effect = lower value; DMSO median 0, no signal -100;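 active = significant combined selectivity score with lowered wild-type GFP, culture density cut under 30%, mutant RFP and density less affected; inactive = any of these conditions unmet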
Cneo AK release: Cryptococcus neoformans cell lysis inducers, primary screen, AK release luminescence, single concentration | lysis activity, % at 15 µM | C. neoformans lysis, adenylate kinase release luminescence, 4 h; normalised: neutral wells 0, clomiphene wells 100 | 360,000 compounds, 0.2% hits;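 active = mean lysis activity across replicates of at least 80%, whatever share of replicates individually reach that level; inactive = mean lysis activity below 80%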
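Schedule: static 4 h at 37 °C with compound, 1 h detection; system: C. neoformans cells; benchmarks: Clomiphene as positive control; buffer or medium: fresh YPD medium; measure: luminescence rise reflecting yeast cell lysis; measured by: luminescent adenylate kinase detection reagent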
Vif imaging: HIV Vif self-association inhibitors, primary screen, imaging, HEK293T, single point; 340,000 compounds, 0.35% hits; HEK293T cells, Vif self-association by quenched fluorescence, 24 h; inhibition, % at 7.49 µM; in the data active = inhibition above about 50%, passing the limit was not always enough
PGC1a acetyl inh: inhibitors of PGC1a acetylation signal, primary screen, cell-based, U2OS, AlphaScreen, inhibitor mode; AlphaScreen anti-acetyl-lysine; with virally co-expressed GCN5 acetyltransferase; inhibition, % at 15.6 µM; 350,000 compounds, 0.17% hits; AID 651687, 2012;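 active = every replicate shows inhibition of at least 40%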
FGF22 binding: binders of human FGF22 protein, primary screen, FGF22 synaptogenesis inhibitor project, biophysical, thermal shift, single point; Fibroblast growth factor 22 (Homo sapiens), Q9HCT0; recombinant FGF22 thermal shift, SYPRO orange fluorescence; percent of sucrose octasulfate shift, DMSO zero; activity (Tm shift, normalised), % at 9.99 µM; 340,000 compounds, 1.5% hits;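 active = mean Tm shift, scaled 0 neutral to 100 positive control, at about 1.3% or above, every replicate too, limit read from the data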
Target sequence (Q9HCT0 whole entry, looked up): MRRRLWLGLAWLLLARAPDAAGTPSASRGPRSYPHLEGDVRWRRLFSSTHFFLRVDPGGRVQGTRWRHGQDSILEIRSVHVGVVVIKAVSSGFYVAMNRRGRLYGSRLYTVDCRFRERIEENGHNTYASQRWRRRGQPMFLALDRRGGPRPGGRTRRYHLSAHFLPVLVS
PglD inh: C. jejuni PglD acetyltransferase inhibitors, primary screen, biochemical, DTNB colorimetric, single point | UDP-N-acetylbacillosamine N-acetyltransferase PglD (Campylobacter jejuni) | purified PglD enzyme, DTNB colorimetric CoA detection | inhibition, % at 12.5 µM | 360,000 compounds, 0.098% hits | AID 602405, 2012; in the data active = inhibition above about 16%, passing the limit was not always enough
Hits are given with their value; - = inactive; . = no result given; + = active, no number. Sampled rows, rich in hits. Any-hit rate of the full collection: about 2.9%.

SMILES	Ecoli rRNA inh	Cneo AK release	Vif imaging	PGC1a acetyl inh	FGF22 binding	PglD inh
COc1cc(C2c3cc4c(cc3OC(NNC(N)=S)C2C)OCO4)cc(OC)c1OC (stereo not given)	-	.	56	-	-	.
COc1ccc(NC(=O)N2C[C@@H](O)COC[C@@H]3O[C@H](CC(=O)N4CCN(C)CC4)CC[C@H]32)cc1	-	-	.	-	-	-
O=C(OCC(=O)N1CCN(Cc2ccccc2)CC1)c1ccc(Cl)cc1	.	.	-	-	44	.
O=C(Nc1ccccc1C(=O)N/N=C/c1ccc(O)cc1)c1ccccc1	-30	.	-	.	-	.
COc1ccc(-c2[nH]ncc2CN(C)C(C)c2ccon2)cc1F (stereo not given)	-	.	-	79.8	-	.
CCCC(=O)Nc1ccc2c(c1)OC[C@@H](C)N(CCc1ccccc1)C[C@H](C)[C@H](OC)CN(C)C2=O	-	.	.	-	.	.
CCc1cccc2c(C(=O)C(F)(F)F)cn(CC(=O)N3CCOCC3)c12	.	.	-	.	43	.
NC(=O)c1cc(C(=O)c2ccccc2Cl)c[nH]1	-	.	-	-	43	.
COc1ccc(NC(=O)N[C@H]2CC[C@@H](CC(=O)NCc3ccccn3)O[C@@H]2CO)cc1	-	-	.	-	-	-
CC(=O)Nc1ccc(C(=O)OCC(=O)NCc2ccc3c(c2)OCO3)cc1	-	-	-	-	43	-
CC(C)n1c(C(=O)OCC(=O)NCc2ccc3c(c2)OCO3)cc2occc21	.	.	-	-	.	.
COc1cccc(OC)c1OCC(O)CN1CCN(c2ccccc2)CC1 (stereo not given)	.	-	-	-	.	-
CCC(C)[C@H](NC(=O)N1CCn2c1nc1ccccc12)C(=O)NCCc1ccc(OC)c(OC)c1 (stereo not given in full)	-19.6	-	-	-	-	-
O=S(=O)(c1ccc(OCC2CO2)cc1)c1ccc(OCC2CO2)cc1 (stereo not given)	-	.	.	.	43	.
O=c1c2cccnc2n(-c2ccccc2)n1Cc1ccc(Cl)cc1	-	.	-	101.0	-	.
CCOC(=O)c1c(N)sc(C(=O)Nc2ccccc2F)c1C	-26	-	-	-	-	-
COC(=O)C[C@H]1CC[C@@H]2[C@@H](COc3ccc(NC(=O)c4ccc(F)cc4)cc3C(=O)N2C)O1	-	-	.	-	-	-
COc1ccc(Nc2nc(N)nc(CSC(=S)N3CCCCC3C)n2)cc1 (stereo not given)	-22	.	-	.	-	.
O=C(N[C@H]1CC[C@@H](CCn2cc(-c3ccccc3)nn2)O[C@@H]1CO)c1cnccn1	-	92.9	.	-	-	-
O=C(C[C@@H]1C=C[C@@H](NC(=O)c2cccnc2)[C@H](CO)O1)NCc1ccc(Cl)c(Cl)c1	-	-	.	-	-	-
COc1ccc(OC)c(/C(O)=C/C(=O)C(=O)Nc2cc(C)ccc2OC)c1	.	-	61	-	.	-
CO[C@@H](CN(C)S(=O)(=O)c1cn(C)cn1)[C@H](C)CN(C(=O)Nc1ccc(F)cc1)[C@H](C)CO	-	-	.	-	-	-
O=C(NC1CC1)c1cc(-c2ccc(Br)cc2)nc2ccccc12	-	-	-	-	-	-
CCn1cc([N+](=O)[O-])c(C(=O)Nc2ccc3c(c2)OCCO3)n1	.	-	-	-	.	-
Cc1ccc(C(=O)NCCC2=CCCCC2)cc1S(=O)(=O)N1CCCCC1	-	-	-	.	-	-
SMILES	Ecoli rRNA inh	Cneo AK release	Vif imaging	PGC1a acetyl inh	FGF22 binding	PglD inh
CCOC(=O)CN(C(=O)CSc1nnc(CNc2ccc(C)cc2C)o1)c1ccccc1	-22.7	-	-	-	.	-
Cc1nn(C)cc1-c1cc(C(=O)O)c2ccccc2n1	-	.	-	-	-	.
CCC(=O)N(CC)c1nc(-c2ccc(OC)cc2)cs1	.	-	-	48	.	-
O=c1[nH]c(=O)c2[nH]c(=S)[nH]c2[nH]1	-	.	-	60	-	.
O=C(/C=C/c1ccccc1Cl)NCCc1ccccc1	-26	-	-	-	-	-
O=C(NCCCn1ccnc1)/C(=C/c1ccco1)NC(=O)c1cccs1	-	.	-	-	1.4	.
CCc1ccccc1-n1c(SCC(=O)N2CCCC2)nc2[nH]ncc2c1=O	-	.	-	-	43.7	.
O=C(C[C@H]1C[C@@H]2c3cc(NC(=O)Nc4ccccc4F)ccc3O[C@@H]2[C@H](CO)O1)NC1CCCC1	-	-	.	-	-	-
CC(=O)N1[C@@H]2CN(CC(F)(F)F)C[C@H]1C2c1ccccc1 (stereo not given in full)	-	.	.	.	.	.
C[C@@H]1CN([C@@H](C)CO)C(=O)c2cc(C#CC3(O)CCCC3)cnc2O[C@@H]1CN(C)Cc1ccccn1	-	-	.	-	-	-
CSC[C@H](NC(=O)COc1cc2c(c3oc(=O)c(C)c(C)c13)CCC(C)(C)O2)C(=O)O	-	-	-	-	-	-
C[C@@H]1CN([C@@H](C)CO)C(=O)c2cccc(NC(=O)c3ccncc3)c2O[C@H]1CN(C)C(=O)Nc1ccccc1	-	109	.	-	-	-
CCOc1ccc(NC(N)=O)cc1	-	-	64.8	-	-	-
C[C@@H]1CN([C@H](C)CO)C(=O)c2cc(NC(=O)Cn3cnnn3)ccc2O[C@@H]1CN(C)Cc1ccc2c(c1)OCO2	-	-	.	-	-	-
CCC(=O)N1C[C@H](O)COC[C@@H]2O[C@H](CC(=O)NCc3cc(F)cc(F)c3)CC[C@H]21	-	-	.	-	-	-
COc1ccc2nc(SCC(=O)Nc3ccc(S(=O)(=O)N4CCCC4)cc3)c(C#N)cc2c1	.	-	-	-	.	-
CN(C)S(=O)(=O)c1ccc(C(=O)NC(=O)CSc2ccccc2)cc1	.	.	-	.	.	.
Cc1ccc(C(=O)NCCNc2nc3cc(C)c(C)cc3cc2C)cc1	.	-	-	-	.	-
CO[C@@H](CN(C)C(=O)c1cnccn1)[C@@H](C)CN([C@@H](C)CO)S(=O)(=O)c1ccc(C)cc1	-	-	.	-	-	-
